In ChEMBL document CHEMBL2331342, “Synthesis, in vitro antiplatelet activity and molecular modelling studies of 10-substituted 2-(1-piperazinyl)pyrimido[1,2-a]benzimidazol-4(10H)-ones” (Eur J Med Chem, 2013):

Key:
Assay type in all cases: functional, cell-free
[1] = Antiplatelet activity against collagen A23187-induced platelet aggregation in human plasma preincubated for 2 mins before addition of inducer by turbidimetric method
Method in brief: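 Human PRP from citrated blood of healthy volunteers (9:1 with 130 mM trisodium citrate, spun 100 g 30 min). Preincubated with compound or DMSO 37 °C 2 min, then A23187 added (final 20.0 μM). Born turbidimetric aggregometry; light transmission at 3 min. At least five concentrations; IC50 from inhibition–concentration curve versus solvent control, mean ±SD of at least five platelet batches.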

[2] = Antiplatelet activity against collagen ADP-induced platelet aggregation in human plasma preincubated for 2 mins before addition of inducer by turbidimetric method
Method in brief: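 Citrated PRP (blood:130 mM trisodium citrate 9:1, centrifuged 100 g for 30 min) from healthy human donors. Compound or DMSO preincubation at 37 °C for 2 min before ADP (final 5.0 μM). Turbidimetric (Born) read of light transmission after 3 min. IC50 from ≥5-concentration inhibition curve against solvent control; mean ±SD over at least five platelet batches.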

[3] = Antiplatelet activity against collagen collagen-induced platelet aggregation in human plasma preincubated for 2 mins before addition of inducer by turbidimetric method
Method in brief: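 Platelet-rich plasma prepared from healthy volunteers' blood in 130 mM trisodium citrate (9:1), centrifuged 100 g, 30 min. After 2 min at 37 °C with compound or DMSO, bovine tendon collagen added (final 5.0 μg/mL). Born turbidimetric method, light transmission at 3 min. IC50 derived from inhibition–concentration curve (≥5 concentrations) relative to solvent control; mean ±SD, ≥5 platelet batches.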

Structure (SMILES) | IC50 [1] [µM] | IC50 [2] [µM] | IC50 [3] [µM]
O=c1cc(N2CCNCC2)nc2oc3ccc(Cl)cc3n12 | 13 | 3.6 | 8.8
O=c1cc(N2CCNCC2)nc2n(Cc3ccccc3)c3ccccc3n12 | 143 | 90 | 27
CC(c1ccccc1)n1c2ccccc2n2c(=O)cc(N3CCNCC3)nc12 (stereo not drawn) | 175 | 163 | 172
COc1c(C)cnc(Cn2c3ccccc3n3c(=O)cc(N4CCNCC4)nc23)c1C | 56 | 33 | 49
CCN(CC)c1cc(=O)n2c3ccccc3n(CC)c2n1 | > 1000 | > 1000 | 75
CCN(CC)c1cc(=O)nc2n(CC)c3ccccc3n12 | 415 | > 1000 | 75
CC(=O)Oc1ccccc1C(=O)O [ASPIRIN] | > 1000 | > 1000 | 183
O=C1CCc2cc(OCCCCc3nnnn3C3CCCCC3)ccc2N1 [CILOSTAZOL] | 109 | 73 | 40
Cc1[nH]c(=O)c(C#N)cc1-c1ccncc1 [MILRINONE] | 14 | 11 | 12

Next, values leading:

IC50 [1] [µM] | IC50 [2] [µM] | IC50 [3] [µM] | Structure (SMILES)
75 | 53 | 15 | O=c1cc(N2CCNCC2)nc2n(CCc3ccccc3)c3ccccc3n12
60 | 26 | 31 | CSCn1c2ccccc2n2c(=O)cc(N3CCNCC3)nc12
38 | 19 | 30 | O=c1cc(N2CCNCC2)nc2n(Cc3ccccn3)c3ccccc3n12
23 | 15 | 9 | O=c1cc(N2CCNCC2)nc2n(Cc3cccnc3)c3ccccc3n12
32 | 15 | 21 | O=c1cc(N2CCNCC2)nc2n(Cc3ccncc3)c3ccccc3n12
41 | 36 | 8 | CN(C)CCn1c2ccccc2n2c(=O)cc(N3CCNCC3)nc12
13 | 16 | 13 | CCN(CC)CCn1c2ccccc2n2c(=O)cc(N3CCNCC3)nc12
42 | 16 | 28 | O=c1cc(N2CCNCC2)nc2n(CCN3CCCC3)c3ccccc3n12
11 | 12 | 15 | O=c1cc(N2CCNCC2)nc2n(CCN3CCOCC3)c3ccccc3n12
206 | 127 | 55 | CCn1c2ccccc2n2c(=O)cc(N3CCNCC3)nc12
50 | 62 | 50 | CCCn1c2ccccc2n2c(=O)cc(N3CCNCC3)nc12
142 | 116 | 77 | CC(C)n1c2ccccc2n2c(=O)cc(N3CCNCC3)nc12
